Source: ChEMBL document CHEMBL1127028, “Thromboxane receptor antagonism combined with thromboxane synthase inhibition. 5. Synthesis and evaluation of enantiomers of 8-[[(4-chlorophenyl)sulfonyl]amino]-4-(3-pyridinylalkyl)octanoic acid” (J Med Chem, 1993)

Tests used:
Thromboxane-A synthase = molecular target: T1, Thromboxane-A synthase (Homo sapiens, UniProt P24557); assay: In vitro inhibition of thromboxane synthetase in microsomal platelet preparation
T1 sequence (P24557 whole entry): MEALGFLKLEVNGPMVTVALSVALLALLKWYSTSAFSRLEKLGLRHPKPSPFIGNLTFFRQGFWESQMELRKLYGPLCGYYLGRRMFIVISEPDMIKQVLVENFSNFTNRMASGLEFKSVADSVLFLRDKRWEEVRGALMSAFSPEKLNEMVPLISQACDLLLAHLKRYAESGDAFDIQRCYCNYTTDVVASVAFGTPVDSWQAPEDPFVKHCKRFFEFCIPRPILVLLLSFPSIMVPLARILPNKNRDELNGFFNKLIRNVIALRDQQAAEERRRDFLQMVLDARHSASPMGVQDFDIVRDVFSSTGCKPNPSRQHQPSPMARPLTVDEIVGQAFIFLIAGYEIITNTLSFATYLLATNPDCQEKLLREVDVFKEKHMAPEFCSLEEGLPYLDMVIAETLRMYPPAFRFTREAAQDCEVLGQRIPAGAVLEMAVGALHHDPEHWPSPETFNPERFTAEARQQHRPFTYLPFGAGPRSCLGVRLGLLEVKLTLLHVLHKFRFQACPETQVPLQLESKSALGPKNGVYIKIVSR

Cavia porcellus [1] = assay: Ex vivo Inhibition of U 46619-induced aggregation of guinea pig platelets at the dose of 3 mg/Kg po per hour expressed as concentration ratio (EC50 of drug/EC50 of control); format: functional
How it was run: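 Oral dosing of guinea pigs at 3 mg/kg, blood drawn 1 h later, then ex vivo U 46619-induced platelet aggregation measured. Concentration ratio is EC50 of U 46619 for the treated group over EC50 for vehicle controls (n = 22). 4–6 animals per group; values are mean ± SEM.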

Homo sapiens [2] = species on record: Homo sapiens; assay: Inhibition of U 46619-induced Aggregation of Human Platelet-rich Plasma; format: functional
How it was run: (§1)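 Human platelets (washed, or platelet-rich plasma) were aggregated with U 46619, a TxA2/PGH2 mimetic. The test agent was titrated against this challenge and reported as an IC50.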

Homo sapiens [3] = species on record: Homo sapiens; assay: Inhibition of U 46619-induced Aggregation of human Washed platelets; format: functional; how it was run: as §1
Cavia porcellus [4] = assay: Ex vivo Inhibition of U 46619-induced aggregation of guinea pig platelets at the dose of 10 mg/Kg po per hour expressed as concentration ratio (EC50 of drug/EC50 of control); format: functional
How it was run: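 Guinea pigs dosed orally at 10 mg/kg; blood sampled 1 h post-dose and platelet aggregation induced ex vivo with U 46619. Result given as concentration ratio, EC50 of U 46619 in drug-treated animals divided by EC50 in vehicle controls (vehicle n = 22). Groups of 4–6 animals; mean ± SEM.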

Homo sapiens [5] = species on record: Homo sapiens; assay: Inhibition of U 46619-induced Aggregation of Human Washed Platelets; format: functional; how it was run: as §1

## O=C(O)CC[C@H](CCCCNS(=O)(=O)c1ccc(Cl)cc1)CCOc1cccnc1
Thromboxane-A synthase
  IC50: 3.5 nM
Cavia porcellus [1]
  Concentration ratio: 90
Homo sapiens [2]
  IC50: 0.32 nM
Homo sapiens [3]
  IC50: 10 nM

## O=C(O)CCC(CCCCNS(=O)(=O)c1ccc(Cl)cc1)CCCc1cccnc1 (stereo unspecified)
Cavia porcellus [4]
  Concentration ratio: 27
Homo sapiens [2]
  IC50: 0.39 nM

## O=C(O)CCC(CCCCNS(=O)(=O)c1ccc(Cl)cc1)CCOc1cccnc1 (stereo unspecified)
Thromboxane-A synthase
  IC50: 2.6 nM
Cavia porcellus [1]
  Concentration ratio: >100
Homo sapiens [2]
  IC50: 0.28 nM

## O=C(O)CC[C@H](CCCCNS(=O)(=O)c1ccc(Cl)cc1)CCCc1cccnc1
Homo sapiens [5]
  IC50: 11 nM
Thromboxane-A synthase
  IC50: 5 nM
Cavia porcellus [4]
  Concentration ratio: 43
Homo sapiens [2]
  IC50: 0.38 nM

## O=C(O)CC[C@@H](CCCCNS(=O)(=O)c1ccc(Cl)cc1)CCOc1cccnc1
Thromboxane-A synthase
  IC50: 13 nM
Cavia porcellus [1]
  Concentration ratio: 66
Homo sapiens [2]
  IC50: 0.53 nM
Homo sapiens [3]
  IC50: 9 nM

## O=C(O)CC[C@@H](CCCCNS(=O)(=O)c1ccc(Cl)cc1)CCCc1cccnc1
Thromboxane-A synthase
  IC50: 4.5 nM
Cavia porcellus [4]
  Concentration ratio: 54
Homo sapiens [2]
  IC50: 0.55 nM
Homo sapiens [3]
  IC50: 26 nM
